Results: article PMC5767168 (The Biochemical journal, 2011)

Assays:
[1] = Electron microscopy of fibril formation in DMEM; assay type: physicochemical; conditions: 10 μM peptide, 37°C
Method in brief: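 Peptide was dissolved in 60 mM NaOH, diluted into cell culture medium and sonicated 1 min. It was then incubated at 10 μM in DMEM without serum or cells at 37°C. Morphology was examined by electron microscopy periodically over several days, including 24 and 48 h.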

[2] = system: rat primary hippocampal neurons; experiment: Dendritic spine morphology, DiI staining; assay type: cell-based; conditions: for induction of dendritic varicosities: 3 μM peptide, 72 h
[3] = CD spectroscopy of conformational transition in phosphate buffer; assay type: physicochemical; conditions: 10 μM peptide, 10 mM sodium phosphate pH 7.4, 25°C; for appearance of the solution at 48–72 h of incubation: agitation; for kinetics of conformational transition by CD, in words: agitation 200 rev./min
Method in brief: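 HFIP-treated peptide films were dissolved in 60 mM NaOH, diluted with water, sonicated 1 min, then diluted with 20 mM sodium phosphate (pH 7.4) to 10 μM. Samples were incubated at 25°C with orbital agitation at 200 rev./min. CD spectra (190–260 nm, 1-mm path) were taken every 2 h for 12 h, then at 24, 48 and 72 h, and background-subtracted. Three independent experiments were run.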

[4] = Electron microscopy of fibril formation in phosphate buffer; assay type: physicochemical; conditions: sodium phosphate pH 7.4, 25°C, 96 h
Method in brief: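 HFIP-treated peptide was dissolved in 60 mM NaOH, sonicated and diluted in sodium phosphate (pH 7.4). It was incubated at 25°C with orbital agitation at 200 rev./min. Aliquots were applied to glow-discharged carbon-coated Formvar grids for 20 min, fixed in 2.5% glutaraldehyde for 4 min, stained with 1% uranyl acetate for 3 min, air-dried and imaged by TEM. Three independent experiments were run.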

[5] = CD spectroscopy of conformational transition in DMEM; assay type: physicochemical; conditions: 10 μM peptide, 37°C
Method in brief: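 Peptide was dissolved in 60 mM NaOH, diluted into cell culture medium and sonicated 1 min. It was then incubated at 10 μM in DMEM without serum or cells at 37°C. Conformation was followed by CD periodically over several days.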

Substance	time by which the fibrillation process appeared complete (electron microscopy) [1]	induction of dendritic varicosities [2]	appearance of the solution at 48–72 h of incubation [3]	kinetics of conformational transition by CD, in words [3]	other results
Aβ42: Aβ (amyloid β-protein) comprising 42 amino acids, wild-type	≤ 24 h	abundant varicosities			effect at 10 μM in the dendritic spine assay ([2]; 10 μM peptide, initial experiments): overt cell death
[Met(O2)^35]Aβ40 [Aβ40-sulfone]			free of particulate material or precipitates		
[Met(O2)^35]Aβ42 [Aβ42-sulfone]	≤ 24 h	abundant varicosities		behaved similarly to WT Aβ42	
[Met(O)^35]-Aβ42 [Aβ42-sulfoxide]		little induction of varicosities		did not change during the first 24 h	
[Met(O)^35]Aβ40 [Aβ40-sulfoxide]			free of particulate material or precipitates		abundance of fibrils by electron microscopy [4]: scarce relative to those of WT Aβ40 or Aβ40-sulfone; kinetics of conformational transition by CD in medium, in words [5]: somewhat slower
